Assay results from ChEMBL document CHEMBL1121626, “Quantitative structure-activity relationships for N-[N',N'-disubstituted-amino)acetyl]arylamines for local anesthetic activity and acute toxicity” (J Med Chem, 1980).
Activity calls are given as the source filed them. No cut-off for these calls is given here.

Legend:
Mus musculus [1] = organism: Mus musculus; experiment: Antiarrhythmic activity (arrhythmy induced by HCCl3 in mice) measured as its effect on ventricular fibrillation; No effect; assay type: functional, organism-based; details: Heart
Mus musculus [2] = experiment: Compound was evaluated for lethal dose (pLD50 = log1/LD50 in mol/kg.); assay type: toxicity, organism-based; details: in vivo
How it was run: (§1)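 Mice, groups of 10 randomized animals; aqueous drug solution given intravenously at 0.2 mL/20 g body weight. Percentage dead scored 5 days after start of experiment; LD50 derived by the usual statistical method, reported with 95% confidence interval.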

[3] = Partition coefficient (logP) (cyclohexane); assay type: physicochemical; details: cyclohexane/water
How it was run: (§2)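 Partition coefficients were measured by Brändström's titrimetric method at 25 °C in 1-octanol/water or cyclohexane/water. Amine hydrochloride in aqueous solution pre-saturated with the solvent was one-fifth neutralized with NaOH, then solvent was added. The pH was held at its original value by automatic alkali addition until equilibrium. Each value is the mean of eight determinations, reported with 95% confidence intervals.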

Oryctolagus cuniculus [4] = experiment: Compound was evaluated for anesthetic dose (pAD = log 1/AD; AD = anesthetic dose)
[5] = Dissociation constant was observed; assay type: physicochemical
How it was run: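 Values for water-insoluble compounds were obtained by extrapolation. Two values were derived indirectly from P = P'(1 + 10^(pKa − pH)), using P' measured at pH 12 and 7.34, or at pH 7.2 and 6.0.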

[6] = Compound was evaluated for the apparent partition coefficient at pH 7.4; assay type: physicochemical; details: octanol/water
How it was run: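 Apparent partition coefficient at pH 7.4 was calculated from the octanol/water log P and pKa using P = P'(1 + 10^(pKa − pH)).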

[7] = Partition coefficient (logP); assay type: physicochemical; details: octanol/water; how it was run: as §2
Mus musculus [8] = experiment: Delay of respiratory arrest was observed at 10 mg/kg ip in mice in antiarrhythmic assay; assay type: functional, Heart; details: route intraperitoneal
Oryctolagus cuniculus [9] = experiment: Anaesthetic activity measured as anaesthetic dose (AD) required to nullify the rabbit corneal reflex after 5 min; assay type: functional, Cornea
How it was run: (§3)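 Aqueous drug solution, 0.25 mL, applied to rabbit cornea for 1 min, then wiped off. 100 regular mechanical stimulations were given. The minimal active dose is the concentration that abolished the corneal reflex at 5 min. Testing was repeated until 10 concordant results were obtained, with experimental error no more than 10%.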

[10] = Intravenous lethal dose of the compound; assay type: ADME, organism-based; details: mouse, in vivo; how it was run: as §1
Mus musculus [11] = experiment: Delay of respiratory arrest was observed at 5 mg/kg ip in mice in antiarrhythmic assay; assay type: functional, Heart; details: route intraperitoneal
Oryctolagus cuniculus [12] = experiment: Anaesthetic activity measured as anaesthetic dose (AD) required to nullify the rabbit corneal reflex after 5 min;d = Irritant; assay type: functional, organism-based; details: Cornea; how it was run: as §3

| Compound | Activity (Mus musculus [1]) | pLD50 (Mus musculus [2]) | logP [3] | pAD (Oryctolagus cuniculus [4]) | pKa [5] | logD [6] | logP [7] | Increase (Mus musculus [8]) | AD (Oryctolagus cuniculus [9]) | LD50 [10] | Increase (Mus musculus [11]) | AD (Oryctolagus cuniculus [12]) |
| --- | --- | --- | --- | --- | --- | --- | --- | --- | --- | --- | --- | --- |
| CCN(CC)CC(=O)NCc1ccccc1.Cl | inactive | 3.42 | 1.02 | 0.93 | 8.07 | 1.39 | 2.14 | 25% | 117 mM | 376 µmol/kg | – | – |
| CCCCN(CCCC)CC(=O)NCc1ccccc1.Cl | inactive | 3.93 | 3.791 | 1.8 | – | – | 4.16 | – | 16 mM | 116 µmol/kg | 33.2% | – |
| CN(C)CC(=O)NCc1ccccc1.Cl | inactive | 3.13 | -0.453 | – | 7.62 | 0.681 | 1.11 | – | – | 735 µmol/kg | – | Irritant |
| CCN(CC)CC(=O)NC1c2ccccc2CCc2ccccc21.Cl | inactive | 3.86 | 4.153 | 1.25 | – | – | 4.41 | – | 20.9 mM | 139 µmol/kg | – | – |
| CCCCCN(CCCCC)CC(=O)NCc1ccccc1.Cl | inactive | – | 5.259 | 1.53 | – | – | 5.19 | – | 29.3 mM | – | – | – |
| CCN(CC)CC(=O)NC1CCc2ccccc21.Cl (stereo not given) | inactive | 3.62 | 1.645 | 1.45 | 8.19 | 1.88 | 2.74 | – | 27.9 mM | 238 µmol/kg | – | – |
| O=C(CN1CCCC1)NCc1ccccc1 | inactive | 3.44 | 0.156 | 0.71 | 8.27 | 0.769 | 1.69 | – | 196 mM | 361 µmol/kg | – | – |
| CCCN(CCC)CC(=O)NC1CCc2ccccc21.Cl (stereo not given) | inactive | 3.84 | 3.277 | 1.89 | – | – | 3.79 | – | 12.8 mM | 145 µmol/kg | – | – |
| Cl.O=C(CN1CCCCC1)NCc1ccccc1 | inactive | 3.61 | 1.198 | 0.73 | 7.71 | 1.78 | 2.27 | – | 186 mM | 245 µmol/kg | – | – |
| Cl.O=C(CN1CCOCC1)NCc1ccccc1 | inactive | 2.77 | -1.132 | 0.73 | 4.98 | 0.67 | 0.672 | – | 185 mM | 1720 µmol/kg | – | – |
| CCCN(CCC)CC(=O)NCc1ccccc1.Cl | inactive | 3.59 | 2.386 | 1.75 | – | – | 3.11 | – | 17.5 mM | 254 µmol/kg | – | – |
| CCN(CC)CC(=O)NCc1ccccc1-c1ccccc1.Cl | inactive | 3.89 | 3.2 | 1.82 | – | – | 3.74 | – | 34.5 mM | 128 µmol/kg | 20.5% | – |
| CCN(CC)CC(=O)NC(c1ccccc1)c1ccccc1.Cl | inactive | 3.67 | 3.2 | 1.82 | – | – | 3.74 | 27.8% | 15 mM | 212 µmol/kg | – | – |
| CCN(CC)CCOC(=O)c1ccc(N)cc1.Cl [PROCAINE HYDROCHLORIDE] | inactive | – | – | – | – | – | – | – | 36.7 mM | 169 µmol/kg | – | – |
| CCN(CC)CC(=O)NC1CC(c2ccccc2)c2ccccc21.Cl (stereo not given) | inactive | 3.78 | 4.153 | 1.55 | – | – | 4.41 | – | 55.8 mM | 164 µmol/kg | – | – |
| CCN(CC)CC(=O)NC1c2ccccc2-c2ccccc21.Cl | inactive | 3.83 | 3.067 | 1.82 | 7.98 | 2.96 | 3.64 | – | 15.1 mM | 146 µmol/kg | – | – |
| CCCN(CCC)CC(=O)NC1c2ccccc2-c2ccccc21.Cl | inactive | – | 4.44 | 1.68 | 7.28 | 4.37 | 4.61 | – | 20.9 mM | – | – | – |
